Screening results (PubChem)
RGS4 inh: RGS4 inhibitors, primary screen, cell-based, HEK293 M3R inducible RGS4, calcium flux. Regulator of G-protein signaling 4 (Homo sapiens), P49798. B-score at 10 µM. actives 0.45% (n = 310,000). AID 463165, 2010. Fluo-4 calcium flux; stronger effect = higher value; triggered by carbachol at its EC20;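 active = B-score, a plate-corrected calcium signal, over three deviations above library mean, with baseline fluorescence within five deviations of library mean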;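 note: RGS4 expression induced by doxycycline in cells with stable M3 receptor; B-score is computed from the integrated fluorescence ratio over baseline after carbachol; higher B-score means a larger calcium signal and so more RGS4 inhibition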
Target sequence (P49798 whole entry, looked up): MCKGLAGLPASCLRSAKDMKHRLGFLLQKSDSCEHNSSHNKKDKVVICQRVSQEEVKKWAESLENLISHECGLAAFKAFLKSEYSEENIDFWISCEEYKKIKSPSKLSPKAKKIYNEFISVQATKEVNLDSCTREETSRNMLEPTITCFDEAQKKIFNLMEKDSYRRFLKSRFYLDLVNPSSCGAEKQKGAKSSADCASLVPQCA
MrgX1 antag: antagonists of human MrgX1 receptor, primary screen, HEK293 cells, Fluo-4 calcium flux. Mas-related G-protein coupled receptor member X1 (Homo sapiens), Q96LB2. BAM8-22 antagonism; stronger effect = lower value. B-score at 10 µM. actives 1.3% (n = 310,000). AID 588676, 2011;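 active = calcium-response B-score plate-corrected more than 3 library SD below zero, starting fluorescence within 5 deviations, no agonist response on first addition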;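 note: peak minus trough fluorescence over baseline after final BAM8-22 challenge near maximal dose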
Target sequence (Q96LB2 whole entry, looked up): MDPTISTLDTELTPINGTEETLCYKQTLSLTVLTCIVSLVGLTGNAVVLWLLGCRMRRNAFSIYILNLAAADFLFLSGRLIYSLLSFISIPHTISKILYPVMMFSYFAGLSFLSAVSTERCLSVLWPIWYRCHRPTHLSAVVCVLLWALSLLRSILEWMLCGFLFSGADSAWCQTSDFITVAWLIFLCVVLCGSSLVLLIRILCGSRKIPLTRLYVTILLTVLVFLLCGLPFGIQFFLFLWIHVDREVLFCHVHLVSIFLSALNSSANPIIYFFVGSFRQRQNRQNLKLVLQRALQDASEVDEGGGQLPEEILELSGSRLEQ
MrgX1 allo act: positive allosteric modulators of MrgX1, primary screen, HEK293 cells, Fluo-4 calcium flux; Mas-related G-protein coupled receptor member X1 (Homo sapiens), Q96LB2; FDSS; stronger effect = higher value; B-score at 10 µM; actives 0.63% (n = 310,000);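 active = plate-corrected calcium response at least 3 library SD above typical, normal starting fluorescence, not activating the receptor alone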;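 note: compound read alongside a low EC10 to EC30 dose of BAM8-22 agonist; peak minus trough fluorescence over baseline measured at the second addition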
RGS4 pot: RGS4 potentiators or activators, primary screen, cell-based, HEK293 M3R inducible RGS4, calcium flux. actives 0.92% (n = 310,000). B-score at 10 µM. carbachol calcium flux Fluo4; stronger effect = lower value;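 active = B-score of the integrated calcium signal more than 4 SD below the library mean, with starting fluorescence not abnormally high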;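 note: negative B-score means reduced calcium response which marks RGS4 activation or potentiation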
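test system = HEK293 cells with stable M3R and inducible RGS4 | schedule = recording 10 s baseline at 1 Hz, 100 s post-agonist | technique = Fluo4-AM (2 µM) calcium-flux fluorescence, kinetic read | measure = Agonist-evoked peak-minus-minimum fluorescence over baseline, integrated ratio, B score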
MrgX1 agonist: agonists of human MrgX1 receptor, primary screen, HEK293 cells, Fluo-4 calcium flux. Mas-related G-protein coupled receptor member X1 (Homo sapiens), Q96LB2. Fluo-4 calcium fluorescence, agonist mode; stronger effect = higher value. B-score at 10 µM. actives 0.44% (n = 310,000);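 active = calcium response B-score plate-corrected fluorescence ratio at least 3 library SD, with starting fluorescence B-score inside 5 SD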
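Material: MrgX1-expressing HEK293 cells; input: 15,000 cells per well; doses: test compound given as first of three sequential additions; schedule: overnight plating before 1 h dye loading; technique: Fluo-4 NW calcium-flux fluorescence, kinetic read; evaluation: baseline-normalised fluorescence change ratio, B-scored; control set: plate-wise positive and negative controls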
RGS4 block valid: enhanced carbachol calcium response, M3R/RGS4 cells, RGS4 inhibitor project, cell-based, validation screen, HEK293 M3R/RGS4, calcium flux | calcium response, % at 10 µM | shares compounds with RGS4 inh | actives 65% (n = 1,700) | carbachol calcium Fluo-4 fluorescence; carbachol added at its EC20; 0 = buffer wells, 100 = carbachol control | AID 492999, 2010;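 active = duplicate-averaged calcium response above the buffer-only control mean plus 5 SD of those controls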;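 note: integrated fluorescence ratio F max minus min over baseline F0; higher response in RGS4-induced cells means RGS4 inhibition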
M3R Ca ctr: carbachol calcium response in non-induced M3R cells, confirmation, counter-screen for RGS4 inhibitor project, cell-based, HEK293 M3R | activity (percent), % at 10 µM | carbachol calcium Fluo-4; submaximal (EC20) carbachol stimulus; buffer wells 0%, carbachol control wells 100% | actives 20% (n = 1,900) | shares compounds with RGS4 inh; call rule not given here;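 note: RGS4 induction absent so cells express M3R without RGS4; higher means more calcium signal and flags a non-specific hit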
RGS4 inh ctr2: second RGS4 inhibitor counter-screen in uninduced cells lacking carbachol | shares compounds with RGS4 inh | HEK293 M3R/RGS4 non-induced, Fluo-4 calcium, no carbachol; normalised: buffer wells 0%, carbachol wells 100% | calcium response (agonist-mode artifact), % at 10 µM | actives 22% (n = 1,900);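 active = duplicate-averaged calcium rise in uninduced cells above buffer wells' mean plus 5 SD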
Active calls of the source: *; i = inactive; . = not tested or not shown. A selection: hits, their analogues and other compounds. The true share with any hit is near 3.5%.

SMILES	RGS4 inh	MrgX1 antag	MrgX1 allo act	RGS4 pot	MrgX1 agonist	RGS4 block valid	M3R Ca ctr	RGS4 inh ctr2
O=C(Nc1ccc(Br)cc1)c1cccc(S(=O)(=O)Nc2cnc3ccccc3c2)c1	5.9*	i	i	i	i	16%*	i	i
CCC(=O)Nc1ccc(C=C(C(C)=O)C(C)=O)cc1	5*	i	i	i	i	56%*	29%*	16%*
CCOc1ccccc1NS(=O)(=O)c1ccc(-c2cnc(C3CC3)o2)cc1	i	i	i	i	i	.	.	.
C[C@]12C(=O)N(c3ccc(Cl)cc3)C(=O)N1[C@@H]1c3ccccc3OC[C@@H]1[C@H]2c1ccccc1	i	i	i	i	i	i	i	i
O=S(=O)(c1ccc2c(c1)OCCO2)N1CCC(O)(c2ccc(Cl)cc2)CC1	i	i	i	i	i	.	.	.
CCN(CC)Cc1c(O)ccc2c(=O)c(-c3ccc(Cl)cc3)coc12	i	i	i	i	i	.	.	.
Cn1c(=O)n(C)c2cc(NC(=O)CCc3ccccc3)c(Br)cc21	i	i	i	i	i	.	.	.
Cc1cccc(NC(=O)CC2C(=O)NCCN2C(=O)Nc2ccc(Cl)cc2)c1 (centres undefined)	9.1*	i	i	i	i	26%*	46%*	i
COCCN(Cc1nc(-c2ccc(-c3ccccc3)cc2)oc1C)C(C)C	i	i	i	i	i	.	.	.
COc1ccc(-c2csc3nc(C)nc(N4CCN(C(C)=O)CC4)c23)cc1OC	i	i	i	i	i	.	.	.
O=C(CSC1=NS(=O)(=O)c2ccccc2N1)Nc1nccs1	i	i	i	i	i	.	.	.
Cc1ccc(S(C)(=O)=N/C=C2\C(=O)c3sccc3N(C)S2(=O)=O)cc1 (centres undefined)	6.4*	i	i	i	i	7.5%*	i	i
CCCOc1ccc(C(=O)CCN2CCCCC2)cc1	i	i	i	i	i	i	i	12%*
CSCc1ccc(C(=O)N2CCC(CCC(=O)N(C)Cc3ccccc3)CC2)o1	i	i	i	i	i	.	.	.
O=C(CCN1CCN(C(=O)c2ccccc2)CC1)c1ccc(Br)cc1	6*	i	i	i	i	i	i	10%*
O=C(CSc1nncn1-c1ccccc1)NC1CCCC1	i	i	i	i	i	.	.	.
CCOC(=O)[C@@H]1[C@H]2COc3cc(OC)ccc3[C@@H]2N2C(=O)N(c3ccc(Cl)cc3)C(=O)[C@]12C	i	i	i	i	i	i	i	i
CCN(Cc1ccncc1)Cc1c(O)ccc2cc(Br)ccc12	4.8*	.	.	i	.	i	i	i
CCc1ccc(NC(=S)N2CCCCCCC2)cc1	i	i	i	i	i	.	.	.
COc1ccc(C)cc1NS(=O)(=O)c1ccc(NC(=O)CN(c2cc([N+](=O)[O-])ccc2C)S(C)(=O)=O)cc1	i	i	i	i	i	.	i	i
Cc1cc(C2(c3ccc(O)c(C)c3)C(=O)N(C)c3ccc(Br)cc32)ccc1O	13*	i	i	i	i	28%*	i	i
COCCNC(=O)c1ccc(CN2CCc3ccccc3C2)cc1	i	i	i	i	i	.	.	.
CCn1c(CSc2ncccn2)nnc1SCC(=O)N1CCCCC1	i	i	i	i	i	.	.	.
CCCCCOc1ccc(OC(=O)c2ccncc2)cc1	i	i	i	i	i	.	.	.
Cc1cc(C(=O)OC(C)C(=O)N2CCc3ccccc32)ccc1[N+](=O)[O-] (centres undefined)	i	i	i	i	i	.	.	.
SMILES	RGS4 inh	MrgX1 antag	MrgX1 allo act	RGS4 pot	MrgX1 agonist	RGS4 block valid	M3R Ca ctr	RGS4 inh ctr2
Cn1cccc1C(=O)OCC(=O)N1c2ccccc2NC(=O)C1(C)C	5.2*	i	i	i	i	6.5%*	i	i
CCOC(=O)Cc1nn(Cc2nc(-c3ccc(C)cc3)cs2)c(=O)c2ccccc12	i	i	i	i	i	.	.	.
CCNC(=O)COC(=O)c1cccc(Br)c1	i	i	i	i	i	.	.	.
Cc1cc(C(=O)NCCc2ccc(S(N)(=O)=O)cc2)c(C)o1	i	i	i	i	i	.	.	.
O=C(CCC1CCCN(C(=O)CC2=CCCCC2)C1)N1CCN(c2ccccn2)CC1 (centres undefined)	i	i	i	i	i	.	.	.
C=CC[N+]1(CC#CCOC(c2ccccc2)c2ccccc2)CCOCC1	i	i	i	i	i	.	.	.
CCOc1ccc(/C=c2\sc3nc(-c4ccco4)nn3c2=O)cc1OCC	6*	i	i	i	i	8.5%*	i	133%*
CSCCC(NS(=O)(=O)c1ccc(C)cc1)C(=O)NC1CCCCCC1 (centres undefined)	i	i	i	i	i	.	i	i
COc1cccc(-c2nc(C=O)cs2)c1	5*	i	i	i	i	5.0%*	i	i
CN1C(=O)[C@@H]2C[C@@]3([C@@]45C[C@H]6C(=O)N(C)[C@@H](Cc7ccccc7)C(=O)N6[C@@H]4Nc4ccccc45)c4ccccc4N[C@H]3N2C(=O)[C@@H]1Cc1ccccc1	i	i	i	i	i	.	.	.
CCOC(=O)[C@@H]1[C@H]2COc3cc(OC)ccc3[C@@H]2N2C(=O)N(c3cccc(Cl)c3)C(=O)[C@@]12C	i	i	i	i	i	i	i	i
C=CCN1C(=O)/C(=C/c2ccc(-c3ccc(F)cc3)o2)SC1=S	14*	-5.6*	i	i	i	34%*	i	60%*
Cc1ccc(/C=C/C(=O)N2CCN(c3ncccn3)CC2)o1	14*	i	i	i	i	17%*	i	i
COc1ccc(/C=C2\CCCC3C2=NN(C(=O)CSc2ncn[nH]2)C3c2ccc(OC)cc2)cc1 (centres undefined)	i	i	i	i	i	.	i	i
Nn1c(Cc2cccc3ccccc23)nnc1SCCOc1ccc(Br)cc1	i	i	i	i	i	i	i	i
COc1ccccc1/C=C/C=N/n1c(-c2n[nH]c3c2CCC3)n[nH]c1=S	i	i	i	i	i	.	.	.
